Results on ten compounds are retold here after the M2OR odorant receptor database.

What all share (conditions): stereoisomer not certain
In one assay the target is T1, OR51B5 (Homo sapiens) (UniProt Q9H339).
T1 sequence (whole entry): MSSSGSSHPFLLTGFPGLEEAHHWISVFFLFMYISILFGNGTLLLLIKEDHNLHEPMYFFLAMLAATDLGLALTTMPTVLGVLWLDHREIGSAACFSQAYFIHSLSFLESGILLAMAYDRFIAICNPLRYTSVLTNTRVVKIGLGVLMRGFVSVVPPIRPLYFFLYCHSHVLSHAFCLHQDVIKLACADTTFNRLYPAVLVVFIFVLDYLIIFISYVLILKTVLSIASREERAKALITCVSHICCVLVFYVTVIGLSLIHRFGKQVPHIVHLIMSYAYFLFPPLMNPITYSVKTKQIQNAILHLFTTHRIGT
Put shortly: (§1)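 Transient luciferase assays in mammalian cell lines were common, though methods varied by source. The values come from published papers and their supplementary material, with extra details from the original authors when needed. Responsive refers to a measured signal the original authors judged statistically different from baseline, and non-responsive (inactive) to the remainder.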

For the next assay, the target named is T2, OR51E1 (Homo sapiens) (UniProt Q8TCB6).
T2 sequence (whole entry): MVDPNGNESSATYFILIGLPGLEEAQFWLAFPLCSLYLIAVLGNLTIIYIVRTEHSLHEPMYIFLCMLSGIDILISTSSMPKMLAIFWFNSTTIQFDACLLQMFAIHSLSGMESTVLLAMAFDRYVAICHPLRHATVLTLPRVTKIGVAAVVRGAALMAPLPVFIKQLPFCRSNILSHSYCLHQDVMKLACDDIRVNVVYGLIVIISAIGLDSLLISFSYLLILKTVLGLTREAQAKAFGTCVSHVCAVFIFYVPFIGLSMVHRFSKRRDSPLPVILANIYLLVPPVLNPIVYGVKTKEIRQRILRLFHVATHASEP
In short, it runs like this:
as §1

A further assay has as its target T3, OR51E2 (Homo sapiens) (UniProt Q9H255).
T3 sequence (whole entry): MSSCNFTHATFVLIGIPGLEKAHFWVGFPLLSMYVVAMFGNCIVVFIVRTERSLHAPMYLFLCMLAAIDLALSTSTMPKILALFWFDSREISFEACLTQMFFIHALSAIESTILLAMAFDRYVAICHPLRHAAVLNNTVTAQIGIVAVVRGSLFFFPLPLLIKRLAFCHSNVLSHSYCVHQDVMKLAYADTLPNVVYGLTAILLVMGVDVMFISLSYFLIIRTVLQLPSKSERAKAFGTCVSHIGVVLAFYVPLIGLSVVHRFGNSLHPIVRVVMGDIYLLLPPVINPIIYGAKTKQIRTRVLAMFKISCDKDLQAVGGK
In short, it runs like this:
as §1
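Further: active if original authors judged signal statistically different from baseline.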

In the case of `CCCCCCCCCCCCCCCC(=O)OC`, the “odorant receptor agonist call” value in the assay with OR51B5 (Homo sapiens) was “inactive”.

On to `CCCCCC1=C(C)CCC1=O`, for which the “odorant receptor agonist call” value in the assay with OR51E1 (Homo sapiens) and with OR51E2 (Homo sapiens) was “inactive” in each case.

Turning to `CCCCCCCCCCCCCCCCCC(=O)[O-].[H+]`, in the assay with OR51B5 (Homo sapiens), the “odorant receptor agonist call” value is “inactive”.

For the compound `CCCCCCCCCCCCO`, the “odorant receptor agonist call” value with OR51B5 (Homo sapiens) was “inactive”.

As for `CCCCCCCCCO`, the “odorant receptor agonist call” value with OR51E1 (Homo sapiens) and with OR51E2 (Homo sapiens) was “inactive” throughout.

`CC1=CCC2CC1C2(C)C` (stereo not drawn): the “odorant receptor agonist call” value with OR51B5 (Homo sapiens) is “inactive”.

Regarding `CCC(O)CC`, the “odorant receptor agonist call” value in the assay with OR51B5 (Homo sapiens) was “inactive”.

For the compound `Cc1ccc(C(C)C)cc1`, the “odorant receptor agonist call” value with OR51B5 (Homo sapiens) was “inactive”.

As to `CCCCCCCCCCCCCC(=O)OC`, the “odorant receptor agonist call” value with OR51B5 (Homo sapiens) was “inactive”.

Take `CCCCCCCCCCCC(=O)O`: the “odorant receptor agonist call” value with OR51B5 (Homo sapiens) is “active”. Moreover, the “odorant receptor agonist call” value with OR51E1 (Homo sapiens) is “inactive”.
